Laboratory results as given in ChEMBL document CHEMBL1240410, “Cytotoxicity against cholangiocarcinoma cell lines of zerumbone derivatives” (Eur J Med Chem, 2010).
Activity calls are given as the source filed them. No cut-off for these calls is given here.

Key:
Format in all cases: functional, cell-based
KKU-M139 = assay: Cytotoxicity against human KKU-M139 cells at 75 uM
KKU-M213 = assay: Cytotoxicity against human KKU-M213 cells at 75 uM
KKU-M214 = assay: Cytotoxicity against human KKU-M214 cells at 75 uM
KKU100 = assay: Cytotoxicity against human KKU100 cells at 75 uM
KKU-M156 = assay: Cytotoxicity against human KKU-M156 cells at 75 uM
[1] = Cytotoxicity against human KKU-M214 cells
How it was run: (§1)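 SRB assay: cells seeded at 0.5–1.0 × 10^5 cells/mL and held 24 h at 37 °C. Compounds added in triplicate at final 0.025, 0.16, 0.8, 4 and 20 µg/well, with 0.1% DMSO as solvent control. Exposure was 72 h at 37 °C, plus a 1 h starting-cell plate. Cells fixed with TCA, stained with SRB, OD read at 510 nm. IC50 taken as 50% reduction of control protein increase.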

[2] = Cytotoxicity against human KKU100 cells; how it was run: as §1
[3] = Cytotoxicity against human KKU-M156 cells; how it was run: as §1
[4] = Cytotoxicity against human KKU-M213 cells; how it was run: as §1
[5] = Cytotoxicity against human KKU-M139 cells; how it was run: as §1

Row | Compound | Activity (KKU-M139) | Activity (KKU-M213) | Activity (KKU-M214) | Activity (KKU100) | Activity (KKU-M156) | IC50 [1] | IC50 [2] | IC50 [3] | IC50 [4] | IC50 [5]
1 | CC(=O)N[C@@H]1CC/C(C)=C/CC(C)(C)/C=C/C(=O)[C@@H]1C (racemic) | inactive | inactive | inactive | inactive | inactive | – | – | – | – | –
2 | CCCCN[C@@H]1CC[C@@]2(C)O[C@H]2CC(C)(C)/C=C/C(=O)[C@@H]1C (racemic) | inactive | – | – | – | – | 51 µM | 16.5 µM | 48.2 µM | 37.6 µM | –
3 | C/C1=C\CC(C)(C)/C=C/C(=O)[C@H](C)[C@H](N(C)C)CC1 | inactive | inactive | inactive | inactive | inactive | – | – | – | – | –
4 | C[C@H]1C(=O)/C=C/C(C)(C)C[C@@H]2O[C@]2(C)CC[C@H]1N (racemic) | inactive | inactive | – | inactive | inactive | 18.3 µM | – | – | – | –
5 | CCCCN[C@@H]1CC/C(C)=C/CC(C)(C)/C=C/[C@H](O)[C@@H]1C (racemic) | – | – | – | – | – | 16.1 µM | 35.3 µM | 26.3 µM | 27.2 µM | 19.6 µM
6 | C/C1=C\CC(C)(C)[C@H](C#N)CC(=O)[C@H](C)[C@H](C#N)CC1 (racemic) | inactive | inactive | – | inactive | inactive | 66.5 µM | – | – | – | –
7 | C/C1=C\CC(C)(C)/C=C/C(O)/C(C)=C/CC1 (racemic) | inactive | inactive | inactive | inactive | inactive | – | – | – | – | –
8 | CC(=O)N[C@@H]1CC[C@@]2(C)O[C@H]2CC(C)(C)/C=C/C(=O)[C@@H]1C (racemic) | inactive | inactive | inactive | inactive | inactive | – | – | – | – | –
9 | CC(=O)OC1/C=C/C(C)(C)C/C=C(\C)CC/C=C/1C (racemic) | inactive | inactive | inactive | inactive | inactive | – | – | – | – | –
10 | CCCCN(C(C)=O)[C@@H]1CC/C(C)=C/CC(C)(C)/C=C/C(=O)[C@@H]1C | inactive | inactive | inactive | inactive | inactive | – | – | – | – | –
11 | C/C1=C\CC(C)(C)C(C#N)CC(=O)/C(C)=C/CC1 (stereo not given) | – | – | – | – | – | 54.5 µM | 25.7 µM | 37.3 µM | 45.1 µM | 55.9 µM
12 | CCCCN[C@@H]1CC/C(C)=C/CC(C)(C)/C=C/C(=O)[C@@H]1C (racemic) | inactive | – | – | inactive | inactive | 41.6 µM | – | – | 36.6 µM | –
13 | C/C1=C\CC(C)(C)/C=C/C(=O)[C@H](C)[C@H](NCc2ccccc2)CC1 (racemic) | inactive | inactive | inactive | inactive | inactive | – | – | – | – | –
14 | C[C@H]1C(=O)/C=C/C(C)(C)C[C@@H]2O[C@]2(C)CC[C@H]1NCc1ccccc1 (racemic) | inactive | inactive | inactive | inactive | inactive | – | – | – | – | –
15 | C/C1=C\CC(C)(C)C(C#N)CC(=O)[C@H](C)[C@H](N(C)C)CC1 (stereo not given in full) | inactive | inactive | inactive | inactive | inactive | – | – | – | – | –
16 | C/C1=C\CC(C)(C)/C=C/C(=O)/C(C)=C/CC1 | inactive | inactive | inactive | inactive | inactive | – | – | – | – | –
17 | C/C1=C\CC(C)(C)/C=C/C(=O)[C@H](C)[C@H](N)CC1 (racemic) | – | – | – | – | – | 59.6 µM | 16.4 µM | 69 µM | 51.9 µM | 63.3 µM
18 | CC(=O)N[C@@H]1CC/C(C)=C/CC(C)(C)/C=C/[C@H](O)[C@@H]1C (racemic) | inactive | inactive | inactive | inactive | inactive | – | – | – | – | –
19 | C/C1=C\CC(C)(C)/C=C/[C@H](O)[C@@]2(C)O[C@H]2CC1 (racemic) | inactive | inactive | inactive | inactive | inactive | – | – | – | – | –
20 | Cc1c2ccncc2c(C)c2c1[nH]c1ccccc12 [ELLIPTECINE] | – | – | – | – | – | 1.01 µM | 25.2 µM | 9.34 µM | 1.62 µM | 4.5 µM
21 | C/C1=C\CC[C@@]2(C)O[C@H]2CC(C)(C)/C=C/C1=O (racemic) | inactive | inactive | – | inactive | inactive | 52.6 µM | – | – | – | –
